Tests used:
MCF7 [1] = experiment: Effect on Estrogen receptor positive MCF-7 human breast cancer cell proliferation at 1x10E-6M (control = 25.4+/-3.1); type: functional
Procedure, shortened: (§1)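 MCF-7 cells were kept in MEM with 5% charcoal-treated newborn calf serum and phenol red for 2 weeks, then about 2×10^4 cells were plated per well. Compounds in 0.1% DMF were added 2 days later and renewed on day 4; DMF alone served as control. Coulter cell counts were taken on day 5; mean of six dishes ± SD; % T/C.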

MCF7 [2] = experiment: Effect on Estrogen receptor positive MCF-7 human breast cancer cell proliferation at 1x10E-6M; type: functional; procedure, shortened: as §1
[3] = target: T1, Estrogen receptor (Mus musculus) (UniProt O08537+P19785); experiment: Percent inhibition of estrone stimulated uterotrophic effect in mice at 15 ug; type: functional
T1 sequence (O08537 whole entry, looked up): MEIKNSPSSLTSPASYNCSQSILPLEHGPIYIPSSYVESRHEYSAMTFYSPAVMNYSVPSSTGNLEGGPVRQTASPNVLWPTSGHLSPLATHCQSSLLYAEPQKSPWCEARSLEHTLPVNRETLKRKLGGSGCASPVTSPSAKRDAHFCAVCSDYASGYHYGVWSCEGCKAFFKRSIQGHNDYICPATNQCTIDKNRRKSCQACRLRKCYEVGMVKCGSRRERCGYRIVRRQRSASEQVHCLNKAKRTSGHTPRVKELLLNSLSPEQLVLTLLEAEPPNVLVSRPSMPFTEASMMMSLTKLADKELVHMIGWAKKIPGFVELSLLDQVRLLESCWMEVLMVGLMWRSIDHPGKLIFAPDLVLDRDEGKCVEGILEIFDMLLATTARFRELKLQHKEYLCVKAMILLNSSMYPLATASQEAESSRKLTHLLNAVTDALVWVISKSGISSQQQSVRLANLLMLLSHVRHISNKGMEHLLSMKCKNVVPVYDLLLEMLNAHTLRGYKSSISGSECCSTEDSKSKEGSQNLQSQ
T1 sequence (P19785 whole entry, looked up): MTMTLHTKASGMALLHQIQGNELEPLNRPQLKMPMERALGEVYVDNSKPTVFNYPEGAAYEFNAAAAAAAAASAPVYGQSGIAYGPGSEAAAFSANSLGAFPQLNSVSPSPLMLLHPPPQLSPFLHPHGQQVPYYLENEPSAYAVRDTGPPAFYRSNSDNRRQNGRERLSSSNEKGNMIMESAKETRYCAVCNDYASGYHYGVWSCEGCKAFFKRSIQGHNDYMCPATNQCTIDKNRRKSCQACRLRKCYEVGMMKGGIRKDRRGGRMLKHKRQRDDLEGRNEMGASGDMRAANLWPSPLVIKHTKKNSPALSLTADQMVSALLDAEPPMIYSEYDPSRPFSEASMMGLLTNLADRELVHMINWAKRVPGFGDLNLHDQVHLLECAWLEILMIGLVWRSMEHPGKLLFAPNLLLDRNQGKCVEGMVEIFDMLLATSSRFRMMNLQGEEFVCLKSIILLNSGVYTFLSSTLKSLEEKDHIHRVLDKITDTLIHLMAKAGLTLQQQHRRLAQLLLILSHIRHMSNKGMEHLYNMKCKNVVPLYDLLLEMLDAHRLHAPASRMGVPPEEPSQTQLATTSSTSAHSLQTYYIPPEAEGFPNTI
Procedure, shortened: (§2)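 Immature mice given test compound per animal sc on three consecutive days together with 0.4 μg estrone/animal/day. Killed 24 h after last injection; uteri fixed in Bouin, dried 100 °C 24 h and weighed. Inhibition = 100 − [(W_S,T − W_V)/(W_S − W_V) × 100] using relative uterus weights; 6-10 animals; Wilcoxon-Mann-Whitney U test.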

MCF7 [4] = experiment: Effect on [3H]thymidine incorporation into estrogen receptor positive MCF-7 human breast cancer cells at 1*10^-6 M (control = 10.6+/-1.9); type: functional
Procedure, shortened: (§3)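 MCF-7 cells were grown in MEM with charcoal-treated 5% newborn calf serum and phenol red, then treated with compounds in 0.1% DMF (renewed on day 4) alongside DMF controls. They were labeled 3 days later with 1 µCi [³H]thymidine per well for 2 h, and incorporated radioactivity per dish was measured; mean of six dishes ± SD; % T/C.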

MCF7 [5] = experiment: Effect on [3H]thymidine incorporation into estrogen receptor positive MCF-7 human breast cancer cells at 1x10E-6M; type: functional; procedure, shortened: as §3
MCF7 [6] = experiment: Effect on [3H]thymidine incorporation into estrogen receptor positive MCF-7 human breast cancer cells at 5*10e-6 M (control = 10.6+/-1.9); type: functional
Procedure, shortened: (§4)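 MCF-7 cells in improved MEM with glutamine, gentamycin and 5% newborn calf serum, switched to charcoal-treated serum two weeks ahead; phenol red present; 37 °C, 5% CO2. About 2×10^4 cells plated per well; compound in 0.1% DMF added 2 days later, renewed on day 4; labelled 3 days later with 1 μCi [3H]thymidine per well for 2 h; cpm/dish, mean of six dishes ± SD.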

[7] = target: T1, Estrogen receptor (Mus musculus); experiment: Percent inhibition of estrone stimulated uterotrophic effect in mice at 150 ug; type: functional; procedure, shortened: as §2
[8] = target: T1, Estrogen receptor (Mus musculus); experiment: Uterotrophic effect in mice as relative uterine weight(mg) at 150 ug (control = […]+/-1.7); type: functional, tissue-based
[9] = target: T1, Estrogen receptor (Mus musculus); experiment: Anti-uterotrophic effect in mice as relative uterine weight(mg) at 150 ug; type: functional
Procedure, shortened: (§5)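 Immature mice received the compound sc per animal on three consecutive days, alone or with 0.4 µg estrone per animal per day. Uteri were taken 24 h after the last injection, Bouin-fixed, dried at 100 °C for 24 h and weighed. Relative uterus weight = dry weight (mg)/body weight (g) × 100; mean of 6-10 animals ± SD; Mann-Whitney U test.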

MCF7 [10] = experiment: Effect on Estrogen receptor positive MCF-7 human breast cancer cell proliferation at 5x10E-6M; type: functional; procedure, shortened: as §1
MCF7 [11] = experiment: Effect on Estrogen receptor positive MCF-7 human breast cancer cell proliferation at 5x10E-6M (control = 25.4+/-3.1); type: functional; procedure, shortened: as §1
[12] = target: T1, Estrogen receptor (Mus musculus); experiment: Anti-uterotrophic effect in mice as relative uterine weight(mg) at 15 ug; type: functional; procedure, shortened: as §5
MCF7 [13] = experiment: Effect on [3H]thymidine incorporation into estrogen receptor positive MCF-7 human breast cancer cells at 5x10E-6M; type: functional; procedure, shortened: as §4
[14] = target: T1, Estrogen receptor (Mus musculus); experiment: Uterotrophic effect in mice as relative uterine weight(mg) at 15 ug (control = […]+/-1.7); type: functional, tissue-based
MCF7 [15] = experiment: Effect on Estrogen receptor positive MCF-7 human breast cancer cell proliferation at 1x10E-6M (control = 63.8+/-9.0); type: functional; procedure, shortened: as §1
MCF7 [16] = experiment: Effect on [3H]-thymidine incorporation into estrogen receptor positive MCF-7 human breast cancer cells at 5x10E-7M (control = 42.6+/-2.8); type: functional; procedure, shortened: as §3
MCF7 [17] = experiment: Effect on Estrogen receptor positive MCF-7 human breast cancer cell proliferation at 5x10E-7M (control = 63.8+/-9.0); type: functional; procedure, shortened: as §1
MCF7 [18] = experiment: Effect on [3H]thymidine incorporation into estrogen receptor positive MCF-7 human breast cancer cells at 5x10E-7M
MCF7 [19] = experiment: Effect on [3H]thymidine incorporation into estrogen receptor positive MCF-7 human breast cancer cells at 5x10E-6M (control = 42.6+/-2.8); type: functional; procedure, shortened: as §4
MCF7 [20] = experiment: Effect on Estrogen receptor positive MCF-7 human breast cancer cell proliferation at 5x10E-7M; type: functional; procedure, shortened: as §1
[21] = target: T1, Estrogen receptor (Mus musculus); experiment: Uterotrophic effect in mice as relative uterine weight(mg) at 15 ug (control = 12.3+/-3.7); type: functional, tissue-based
Procedure, shortened: (§6)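 Immature mice dosed sc per animal on three consecutive days; vehicle controls. Killed and weighed 24 h after last injection; uteri fixed in Bouin solution 2 h, washed with alcoholic LiCl, dried at 100 °C for 24 h. Relative uterus weight = uterine dry weight (mg)/body weight (g) × 100; mean of 6-10 animals ± SD.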

MCF7 [22] = experiment: Effect on Estrogen receptor positive MCF-7 human breast cancer cell proliferation at 5x10E-6M (control = 63.8+/-9.0); type: functional; procedure, shortened: as §1
[23] = target: T1, Estrogen receptor (Mus musculus); experiment: Uterotrophic effect in mice as relative uterine weight(mg) at 150 ug (control = 12.3+/-3.7); type: functional, tissue-based; procedure, shortened: as §6
MCF7 [24] = experiment: Effect on [3H]thymidine incorporation into estrogen receptor positive MCF-7 human breast cancer cells at 1x10E-6M (control = 42.6+/-2.8); type: functional; procedure, shortened: as §3

SMILES | T/C (MCF7 [2]) [%] | inhibition [3] [%] | T/C (MCF7 [5]) [%] | inhibition [7] [%] | Relative uterus weight [9] [mg] | T/C (MCF7 [10]) [%] | Relative uterus weight [12] [mg] | T/C (MCF7 [13]) [%] | further results
CCC(NCCCCCCn1c(-c2ccc(O)cc2)c(C)c2cc(O)ccc21)c1ccccn1 (configuration not stated) | 77 | 42 | 99 | 51 | 30.5 | 54 | 32.8 | 79 | Cell no/dish (MCF7 [1]): 195000; Activity (MCF7 [4]): 10500; Activity (MCF7 [6]): 8400; Relative uterus weight [8]: 26 mg; Cell no/dish (MCF7 [11]): 137000; Relative uterus weight [14]: 14.7 mg
Cc1c(-c2ccc(O)cc2)n(CCCCCCCNCc2ccccn2)c2ccc(O)cc12 | 41 | 11 | 27 | 48 | 29.4 | 23 | 41.9 | 5 | Cell no/dish (MCF7 [15]): 264000; [3H] thymidinecpm/dish (MCF7 [16]): 14500; Cell no/dish (MCF7 [17]): 369000; T/C (MCF7 [18]): 34%; Activity (MCF7 [19]): 2200; T/C (MCF7 [20]): 58%; Relative uterus weight [21]: 15.2 mg; Cell no/dish (MCF7 [22]): 146000; Relative uterus weight [23]: 19 mg; Activity (MCF7 [24]): 11300

From ChEMBL document CHEMBL1125823, “2-Phenylindole-linked [2-(aminoalkyl)pyridine]dichloroplatinum(II): complexes with a selective action on estrogen receptor positive mammary tumors” (1991)
